Bioassay records: PubChem BioAssay, several laboratories
The full list was thinned out, with hits kept by preference.
CHOP inhibitor: inhibitors of CHOP promoter induction, primary screen, cell-based, unfolded protein response, luciferase reporter; CHO-K1 CHOP-promoter luciferase, tunicamycin-induced, 15-18 h; inhibition, % at 10 µM; 3.8% of 220,000 active;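 active = compounds that reduced the stress-induced luciferase reporter signal by more than about 70% of percent inhibition, limit read from the data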;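 note: 0% = tunicamycin plus vehicle and 100% = wells without tunicamycin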
XBP1 UPR activ: activators of adaptive XBP1 UPR arm, primary screen, cell-based, CHO-XBP1 luciferase reporter, luminescence, uHTS. IRE1-XBP1 UPR activation; percent of tunicamycin response, DMSO as zero. activation, % at 20 µM. 0.33% of 330,000 active. AID 463104, 2010;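 active = versus positive control, 20 µM dose yields 30% or more activation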;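 note: 100% = tunicamycin at 10 µg/mL and 0% = DMSO only wells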
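Material: CHO-XBP1 cells stably carrying IRE1-XBP1-driven luciferase reporter | Medium: F12 with 10% serum | Compound dosing: 20 µM single concentration, DMSO 1% | Incubation: Overnight seeding at 37 °C, 6 h compound treatment at 37 °C | Detection: Steady-Glo luminescence read | Read-out basis: % activation of reporter signal versus tunicamycin and DMSO controls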
PvdQ acylase: P. aeruginosa PvdQ acylase inhibitors, primary screen, biochemical, fluorescence, plate reader and imaging, single point; purified PvdQ acylase; inhibition, % at 10 µM; 0.063% of 340,000 active; in the data active = inhibition above about 30%, passing the limit was not always enough;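 note: 0% = vehicle neutral wells and 100% = reference inhibitor wells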
UPR CHOP act: activators of apoptotic CHOP UPR arm, primary screen, cell-based, CHO-CHOP luciferase reporter, luminescence, uHTS; AID 449763, 2010; activation, % at 10 µM; 0.34% of 330,000 active; UPR activation; percent of tunicamycin response over DMSO baseline;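 active = at 10 µM dose, activation of 40% or more, normalized to positive control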;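 note: 100% = tunicamycin at 10 µg/mL and 0% = DMSO alone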
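Test system: CHO-CHOP cells, stable luciferase reporter of PERK-eIF2a-CHOP signalling | Quantity: 500 CHO-CHOP cells per well | Buffer or medium: F12 plus 10% serum | Compound dosing: 10 µM single point, 0.5% DMSO | Schedule: 6 h compound treatment, 37 °C | Signal: Luciferase luminescence | Control set: Tunicamycin high control, DMSO low control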
An asterisk follows results filed as active; / = not tested or not shown.

SMILES	CHOP inhibitor	XBP1 UPR activ	PvdQ acylase	UPR CHOP act
Cn1c(COc2ccccc2)nnc1SCC(=O)Nc1nnc(C2CC2)s1	/	/	-13	/
CC(C)Cc1nc2sc3c(c2c(=O)n1N)CC(C)(C)OC3	7	-2	-2	1
CCC(C)Sc1nc2c(cnn2-c2ccccc2)c(=O)[nH]1 (stereo not given)	78*	8	-13	-1
CN(C)c1nn(C(=O)Nc2cccc(C(F)(F)F)c2)cc1-c1ccccc1	90*	-1	-11	-1
CCOc1ccc(C(=O)/C=C/Nc2ccc(S(=O)(=O)Nc3cc(C)nc(C)n3)cc2)cc1	/	0	/	3
CN(CC(=O)Nc1ccccc1Cl)C(=O)COC(=O)c1ccc([N+](=O)[O-])s1	/	2	13	1
N#Cc1nc(COc2ccc(Cl)cc2)oc1N1CCCCCC1	71*	-1	-11	5
CSCC[C@H](N)C(=O)N1CCC(C(=O)N[C@@H](C)C(=O)NCc2ccc(F)cc2)CC1	/	-2	1	2
C=CCNc1nc2c(c(=O)[nH]c(=O)n2C)n1CCCCC	71*	0	-15	0
Cn1cncc1C#Cc1c(C=O)[nH]c2ccccc12	/	-3	-14	-1
CCCCCCCc1nc2c(=O)n(C)c3ccccc3c2o1	89*	2	-4	1
O=C(Oc1ccc2c3c(c(=O)oc2c1)CCC3)c1ccccc1[N+](=O)[O-]	-15	-1	/	6
Cc1ccc(OC(=O)c2sc(Cl)nc2C)cc1C	40	3	-9	4
Nc1ncnc2c1ncn2[C@@H]1O[C@H](CNCc2cccc(C#Cc3ccccc3)c2)[C@@H](O)[C@H]1O	/	3	-1	3
CCOc1ccc(NC(=O)Nc2cccc(C(=O)O)c2)cc1	93*	-8	-9	-9
COc1cc(OC)c(OC)cc1/C=N/Nc1nc2ccccc2[nH]1	-9	5	13	2
O=C1/C(=C/c2ccc([N+](=O)[O-])cc2)C=C(c2ccccc2)N1c1ccccc1	-2	-2	9	2
COc1cccc(-n2nc(C(C)=O)c(C#N)c2-c2ccco2)c1	-2	1	1	-1
Cc1cccc(C)c1OCC(=O)N/N=C/c1cccnc1	/	1	-16	0
Cc1cc(C(=O)COC(=O)c2ccc[nH]c2=O)c(C)n1-c1ccc(F)cc1	75*	-5	-11	-7
O=C1C2C=CC=CC2=NC(=S)N1CCN1CCC(=C(c2ccc(F)cc2)c2ccc(F)cc2)CC1 (stereo not given)	-1	/	/	/
COc1ccc(-c2nn(CCC(=O)O)cc2/C=C/C(=O)O)cc1[N+](=O)[O-]	4	-3	4	-1
O=C(CSc1nc2c(cnn2-c2ccccc2)c(=O)[nH]1)c1ccc(Cl)cc1	92*	-2	-17	-1
CNS(=O)(=O)c1cccc(C(=O)OCC(=O)/C=C2/N(C)c3ccccc3C2(C)C)c1	73*	-2	6	-1
CN(C)c1ccc(/C=C/c2nc3ccccc3s2)cc1	81*	-5	10	-7
SMILES	CHOP inhibitor	XBP1 UPR activ	PvdQ acylase	UPR CHOP act
Cn1cccc1C(=O)NCc1ccccn1	/	0	1	-1
Cc1ccc(NC(=O)Cn2cncc2-c2ccc([N+](=O)[O-])cc2)cc1C	81*	3	-10	-1
O=C(N/N=C/c1cccc(F)c1)c1c(O)c2c([nH]c1=O)CCCC2	82*	-6	2	2
C=CCN(C(=O)CSC1=NC(=O)CN1C(C)=O)c1nc(C)c(-c2ccccc2)s1	95*	7	4	3
CSc1cccc(CN2CCCC(CO)(Cc3cccc(Cl)c3)C2)c1 (stereo not given)	95*	2	-9	0
COc1ccc(-c2nn(-c3ccccc3)cc2/C=C/C(=O)OCC(=O)Nc2ccc(C#N)cc2)cc1	66	0	-3	3
CCOc1cccc(NCc2cc3c(C(C)(C)C)nn(-c4ccccc4)c3[nH]c2=O)c1	60	-3	9	1
O=C1/C(=C/c2ccc(O)c(O)c2)Oc2cc(O)ccc21	66	2	-5	0
CCOC(=O)c1nn(-c2ccc(OC)cc2)c(=O)c2c(N)scc12	19	0	6	-2
COc1cc(S(=O)(=O)N2CCN(Cc3ccccc3)CC2)ccc1Br	78*	-4	1	-1
O=C(Nc1ccc(S(=O)(=O)NC2=NCCCCC2)cc1)c1ccc(Cl)c([N+](=O)[O-])c1	/	-3	-8	2
O=C(Cn1cc2c(n1)CCCC2)Nc1cc(-c2cccc(Cl)c2)no1	95*	4	-11	0
CCOC(=O)c1nn(-c2ccc(C)c(C)c2)c(=O)c2c(N)scc12	92*	2	-13	-1
Cc1ccc(CNc2oc(COc3ccccc3Cl)nc2C#N)cc1	85*	-4	6	1
OCCN1CCN(C2Cc3cc(Cl)ccc3Sc3ccc(Cl)cc32)CC1 (stereo not given) (tested in a mixture with another compound)	75*	2	-15	0
COc1ccccc1NS(=O)(=O)c1cc([N+](=O)[O-])ccc1N/N=C/c1c(C)[nH]c2ccccc12	84*	3	-22	0
O=[N+]([O-])c1ccc(Sc2cccc[n+]2[O-])c2nonc12	108*	/	-2	/
CCN1CCN(c2nc(N(C)c3ccccc3)nc(N)c2[N+](=O)[O-])CC1	13	1	0	-1
CC(=O)NCCc1nc(-c2ccc(Cl)cc2)no1	/	0	-12	0
COc1ccc2nc(SCC(=O)Nc3ccc4c(c3)OCCO4)[nH]c2c1	76*	-5	-14	-3
O=C(Nc1ncc(Cc2ccccc2Cl)s1)c1ccc([N+](=O)[O-])cc1	30	5	-3	3
COc1ccc(N2CCN(C(=O)COC(=O)c3ccc(C)o3)CC2)cc1	/	2	-4	1
COc1ccc(CC(=O)NCc2nnc(SCc3ccc(C)cc3)n2C)cc1	-18	0	-7	6
COc1cc(/C=C2\SC(N3CCC(C)CC3)=NC2=O)ccc1O	/	0	-13	-1
O=c1cc2c(nn1Cc1cccc(Cl)c1)-c1ccccc1CC2	95*	2	2	2
Cc1ccc(CNC(=O)CSc2nc3n[nH]c(C)c3c(=N)n2-c2cccc(C)c2)cc1	66	0	4	-2
Brc1ccc2c(c1)OCCOCCOc1cc(Br)ccc1OCCOCCOCCO2	83*	0	-2	7
Cc1ccc(C)c(N2CCN(C(=O)c3ccc(CS(=O)(=O)c4ccccc4C)o3)CC2)c1	/	3	-15	0
Cc1ccc(OCC(O)Cn2c3ccccc3c3ccccc32)cc1 (stereo not given)	62	1	-11	-1
CC(C)(C)c1ccc(NC(=O)CSc2nnc(-c3n[nH]c4ccccc34)o2)cc1	94*	1	-21	3
